Measurements reported in PMC9053741 (RSC Advances, 2020).
Read-outs that look alike come from different tables or passages of the source.

Experiments:
HepG-2 = experiment: Cytotoxicity assay; type: cell-based, Human; details: for IC50: read-out: IC50 HepG-2; for SI (selectivity indices): LO2 vs HepG-2, 48 h
LO2 = experiment: Cytotoxicity assay; type: cell-based; details: read-out: IC50 LO2
HepG-2 cells [1] = experiment: Cell apoptosis assay; type: cell-based, Human; details: HepG-2, 5 μM, 24 h
Summary of the method: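 HepG-2 (1 × 10^6 cells per mL) exposed to 5 μM test compound for 24 h at 37 °C in 5% CO2. Resuspended in binding buffer (140 mM NaCl, 2.5 mM CaCl2, 10 mM Hepes/NaOH, pH 7.4) and stained with Annexin V and PI for 20 min at room temperature using a kit protocol. Early and late apoptotic fractions measured by flow cytometry.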

HepG-2 cells [2] = experiment: Cell cycle distribution analysis; type: cell-based, Human; details: HepG-2, 5 μM, 24 h
Summary of the method: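 HepG-2 seeded at 1 × 10^5 cells per mL, settled 12 h at 37 °C in 5% CO2. Exposed to 5 μM test compound for 24 h, washed with cold PBS (pH 7.4) and fixed in 75% EtOH for 12 h at −20 °C. Treated with RNase (2.5 mg mL−1), stained with propidium iodide for 0.5 h, then run on a flow cytometer, 10000 events per sample.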

[3] = test system: transferrin receptor-1 (TfR1); experiment: Western blot, TfR1 expression; type: cell-based, Human; details: HepG-2, 5 μM, 24 h
Summary of the method: (§1)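 HepG-2 seeded at 1 × 10^5 cells per mL, grown 24 h, then given 5 μM test compound for 24 h. Cells washed in ice-cold PBS, lysed, and spun at 10000g for 15 min at 4 °C. Protein measured by […], separated by SDS-PAGE and transferred to PVDF on ice for 3 h. Blocked in 5% skim milk/TBST for 1 h at 25 °C, primary antibody overnight at 4 °C, secondary 1 h at 25 °C. ECL detection, normalized to β-actin and expressed relative to control. Student's t test.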

ferritin = experiment: Western blot, ferritin expression; type: cell-based, Human; details: HepG-2, 5 μM, 24 h
Summary of the method: as §1

HepG-2 cells [4] = experiment: Intracellular ROS measurements; type: cell-based, Human; details: HepG-2, 5 μM, 24 h
Summary of the method: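 Using a kit protocol, HepG-2 were incubated with 5 μM test compound in serum-free medium for 24 h at 37 °C. 2 μM H2DCF-DA was then added and cells washed with serum-free medium. Fluorescence measured by flow cytometry and expressed relative to untreated control.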

Cdk 2 = experiment: Western blot, Cdk 2 expression; type: cell-based, Human; details: HepG-2, 5 μM, 24 h
Summary of the method: as §1

cyclin A = experiment: Western blot, cyclin A expression; type: cell-based, Human; details: HepG-2, 5 μM, 24 h
Summary of the method: as §1

cyclin E = experiment: Western blot, cyclin E expression; type: cell-based, Human; details: HepG-2, 5 μM, 24 h
Summary of the method: as §1

| Structure (SMILES) | IC50 (HepG-2; HepG-2 cells, 48 h, MTT) [nM] | IC50 (LO2; LO2 normal cells, 48 h, MTT) [µM] | IC50 (HepG-2; Homo sapiens, HepG2, 48 h) [nM] | SI (selectivity indices) (HepG-2) | IC50 (LO2; Homo sapiens, L02, 48 h) [µM] | also measured |
| --- | --- | --- | --- | --- | --- | --- |
| [Cl][Ga-2]12([Cl])[S]C(NC3CCCCC3)=N[N+]1=C(c1ccccc1)c1cccc[n+]12 [C4, Dichlorido[N-cyclohexyl-2-(phenyl(pyridin-2-yl)methylene)hydrazinecarbothioamide-N,N,S]-gallium(III)] | 970 ± 20 | 20.4 ± 1.13 | – | – | – | – |
| CNC1=N[N+]2=C(c3ccccc3)c3cccc[n+]3[Ga-2]2([Cl])([Cl])[S]1 [C2, Dichlorido[N-methyl-2-(phenyl(pyridin-2-yl)methylene)hydrazinecarbothioamide-N,N,S]-gallium(III)] | 2760 ± 390 | 25.8 ± 2.93 | – | – | – | – |
| S=C(NN=C(c1ccccc1)c1ccccn1)NC1CCCCC1 [L4, N-Cyclohexyl-2-(phenyl(pyridin-2-yl)methylene)hydrazinecarbothioamide] | – | – | 1320 ± 90 | 22.97 | 30.3 ± 2.16 | – |
| N.N.[Cl][Pt][Cl] [Cisplatin, reference compound] | 22400 ± 2210 | 21.3 ± 2.35 | – | – | – | – |
| CN(C(=S)NN=C(c1ccccc1)c1ccccn1)C1CCCCC1 [L6, N-Cyclohexyl-N-methyl-2-(phenyl(pyridin-2-yl)methylene)hydrazinecarbothioamide] | – | – | 320 ± 20 | 36.06 | 11.5 ± 0.54 | percentage of early apoptosis and late apoptosis relative to the control (HepG-2 cells [1]): 24.87%; G1 phase cell proportion (HepG-2 cells [2]): increase; percentage of G2 phase cells compared to the vehicle-treated control (HepG-2 cells [2]): reduced; expression of TfR1 compared to the vehicle-treated control [3]: about 1.43 fold; expression of ferritin relative to the control group (ferritin): 0.72 fold; percentage of intracellular ROS level relative to the control (HepG-2 cells [4]): 17.12%; Cdk 2 expression level (Cdk 2): significant (p < 0.05) decreased; cyclin A expression level (cyclin A): significant (p < 0.05) decreased; cyclin E expression level (cyclin E): significant (p < 0.05) decreased |
| CCNC(=S)NN=C(c1ccccc1)c1ccccn1 [L3, N-Ethyl-2-(phenyl(pyridin-2-yl)methylene)hydrazinecarbothioamide] | – | – | 2430 ± 100 | 13.57 | 33 ± 3.64 | – |
| [Cl][Ga]([Cl])[Cl] [GaCl3, reference compound] | > 50000 | > 50 | – | – | – | anticancer activity (HepG-2; 50 μM): not observed |
| CCNC1=N[N+]2=C(c3ccccc3)c3cccc[n+]3[Ga-2]2([Cl])([Cl])[S]1 [C3, Dichlorido[N-ethyl-2-(phenyl(pyridin-2-yl)methylene)hydrazinecarbothioamide-N,N,S]-gallium(III)] | 1230 ± 90 | 26.6 ± 3.86 | – | – | – | – |
| CN(C)C(=S)NN=C(c1ccccc1)c1ccccn1 [L5, N,N-dimethyl-2-(phenyl(pyridin-2-yl)methylene)hydrazinecarbothioamide] | – | – | 570 ± 40 | 41.84 | 23.9 ± 2 | – |
| CNC(=S)NN=C(c1ccccc1)c1ccccn1 [L2, N-Methyl-2-(phenyl(pyridin-2-yl)methylene)hydrazinecarbothioamide] | – | – | 4560 ± 110 | 7.84 | 35.8 ± 2.19 | – |
| NC1=N[N+]2=C(c3ccccc3)c3cccc[n+]3[Ga-2]2([Cl])([Cl])[S]1 [C1, Dichlorido[2-(phenyl(pyridin-2-yl)methylene)hydrazinecarbothioamide-N,N′,S]gallium(III)] | 5750 ± 540 | 33.8 ± 2.13 | – | – | – | – |
| NC(=S)NN=C(c1ccccc1)c1ccccn1 [L1, 2-(Phenyl(pyridin-2-yl)methylene)hydrazinecarbothioamide] | – | – | 11400 ± 210 | 3.84 | 43.6 ± 2.84 | – |
